A short description of data set [1]: Ionization constant for the compound. It counts as physicochemical, Rattus norvegicus.
Data set [2] relates to Rattus norvegicus. As to the kind of experiment: Blood pressure lowering activity in renal hypertensive rats after intravenous administration. The format is functional. The method in brief: (§1)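 Male Sprague-Dawley CD rats had the left renal artery ligated under hexobarbital (100 mg/kg ip). Six days later the jugular vein and carotid artery were cannulated under hexobarbital (90 mg/kg ip). Compound was given intravenously to the conscious hypertensive rats while mean arterial pressure was recorded.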

The subject of data set [3] is Rattus norvegicus. Briefly: Effective dose that lowers the blood pressure 30 mmHg after peroral administration. To be noted: po. It counts as functional. The method in brief: (§2)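 Renal artery-ligated conscious rats (4-6 per dose) received compound iv or po. ED30 is the dose lowering blood pressure by 30 mmHg. It was calculated by linear regression of mean maximal decreases, using at least three doses from the linear part of the dose-response curve.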

Data set [4] addresses T1, Angiotensin II receptor (Rattus norvegicus, UniProt P29089+P25095+P35351).
T1 sequence (P29089 whole entry): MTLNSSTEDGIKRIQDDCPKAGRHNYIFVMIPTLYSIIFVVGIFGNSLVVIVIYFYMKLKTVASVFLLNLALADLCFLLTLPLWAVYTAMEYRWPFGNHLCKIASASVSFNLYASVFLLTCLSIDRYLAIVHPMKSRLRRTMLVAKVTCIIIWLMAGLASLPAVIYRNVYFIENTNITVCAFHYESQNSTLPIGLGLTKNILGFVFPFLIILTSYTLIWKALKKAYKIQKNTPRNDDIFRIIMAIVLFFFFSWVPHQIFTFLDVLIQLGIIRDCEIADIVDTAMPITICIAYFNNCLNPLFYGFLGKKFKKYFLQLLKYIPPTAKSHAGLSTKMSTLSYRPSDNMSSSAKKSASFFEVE
T1 sequence (P25095 whole entry): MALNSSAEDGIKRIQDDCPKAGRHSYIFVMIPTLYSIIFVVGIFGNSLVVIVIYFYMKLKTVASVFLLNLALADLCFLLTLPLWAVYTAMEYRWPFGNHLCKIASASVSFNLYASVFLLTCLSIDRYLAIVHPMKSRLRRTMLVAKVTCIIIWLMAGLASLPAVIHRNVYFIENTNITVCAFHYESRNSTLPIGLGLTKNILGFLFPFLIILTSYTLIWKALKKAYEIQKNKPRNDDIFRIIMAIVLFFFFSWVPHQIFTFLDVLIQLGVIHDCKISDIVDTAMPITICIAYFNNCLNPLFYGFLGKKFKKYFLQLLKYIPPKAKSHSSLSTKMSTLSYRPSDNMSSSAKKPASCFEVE
T1 sequence (P35351 whole entry): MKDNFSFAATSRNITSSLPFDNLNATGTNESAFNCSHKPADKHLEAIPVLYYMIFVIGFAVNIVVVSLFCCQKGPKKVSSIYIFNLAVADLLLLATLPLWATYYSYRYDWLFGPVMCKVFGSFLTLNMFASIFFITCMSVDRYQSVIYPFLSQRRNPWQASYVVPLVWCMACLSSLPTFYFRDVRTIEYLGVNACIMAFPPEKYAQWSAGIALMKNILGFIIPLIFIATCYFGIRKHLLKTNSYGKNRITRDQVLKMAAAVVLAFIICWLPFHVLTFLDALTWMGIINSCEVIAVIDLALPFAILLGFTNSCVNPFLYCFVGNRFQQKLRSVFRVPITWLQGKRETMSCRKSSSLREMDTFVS
As to the kind of experiment: Inhibition of radioligand [3H]angiotensin II binding to angiotensin II receptor of rat adrenal cortical membrane. The method in brief: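 Rat adrenal cortical microsomes came from male Sprague-Dawley CD rats (300-400 g) and were prepared at 4 °C in sucrose/EDTA/Tris pH 7.4. Samples were filtered and counted, in duplicate. Specific binding was defined with 1 µM unlabeled AII. IC50 was taken from the linear portion of the displacement curve.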

For data set [5], the system named is Rattus norvegicus. Briefly: Blood pressure lowering activity in renal hypertensive rats after peroral administration. The format is functional. The method in brief: (§3)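 Conscious male Sprague-Dawley CD rats, six days after left renal artery ligation and with jugular and carotid cannulae, were dosed by oral gavage at 1-100 mg/kg (4-6 rats/dose). Mean arterial pressure was monitored for 3 h.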

The subject of data set [6] is Rattus norvegicus. Briefly: Effective dose that lowers the blood pressure 30 mmHg after intravenous administration. It counts as functional. Put shortly:
as §2

The test system of data set [7] is Rattus norvegicus. As to the kind of experiment: Blood pressure lowering activity in renal hypertensive rats after peroral administration; Inactive indicates fail to cause significant drop in blood pressure even at 100 mg/kg (in vivo). More on the design: dose 100 mg/kg. It counts as functional, organism-based. Put shortly:
as §3

The subject of data set [8] is Rattus norvegicus. Briefly: Blood pressure lowering activity in renal hypertensive rats after peroral administration; Inactive indicates fail to cause significant drop in blood pressure even at 100 mg/kg. It counts as functional, organism-based. Details: dose 100 mg/kg. Put shortly:
as §3

The test system of data set [9] is Rattus norvegicus. Briefly: Blood pressure lowering activity in renal hypertensive rats after intravenous administration; no drop in blood pressure or a statistically insignificant drop in blood pressure was observed (in vivo). The format is functional. Put shortly: as §1
Data set [10] concerns Rattus norvegicus. Briefly: Blood pressure lowering activity in renal hypertensive rats after peroral administration; no drop in blood pressure or a statistically insignificant drop in blood pressure was observed (in vivo). The format is functional. Put shortly: as §3
Data set [11] relates to Rattus norvegicus. Briefly: These values indicate drop in blood pressure activity in renal hypertensive rats after peroral administration; NA=not active indicates fail to cause drop in blood pressure even at 30 mg/Kg (in vivo). It counts as functional, organism-based.
In data set [12] the test system is Rattus norvegicus. As to the kind of experiment: Blood pressure lowering activity in renal hypertensive rats after peroral administration; NA=not active indicates fail to cause drop in blood pressure even at 100 mg/Kg (in vivo). It counts as functional, organism-based. The method in brief:
as §3

Data set [13] relates to Rattus norvegicus. Briefly: Blood pressure lowering activity in renal hypertensive rats after intravenous administration; NA=not active indicates fail to cause drop in blood pressure even at 100 mg/Kg (in vivo). The format is functional, organism-based. Put shortly:
as §1

Calls of active or inactive are those of the source. No cut-off for these calls is given here.

`CCCCc1nc(Cl)c(CO)n1Cc1ccc(-c2ccccc2C(=O)O)cc1`: the pKa – broadly, the negative logarithm of the acid dissociation constant – in [1] is 5. The compound also came in with an Activity in [2] of 3 mg/kg. In [3], the ED30 came out at 11 mg/kg.

Turning to `CCCCc1nc(Cl)c(CO)n1Cc1ccc(-c2ccc(OC)cc2-c2nn[nH]n2)cc1`, the IC50 (usually the midpoint of a concentration-inhibition curve) in data set [4] was determined as 0.58 µM. This compound had an Activity in data set [5] of over 10 mg/kg. In addition, the ED30 in data set [6] is 1.75 mg/kg.

In turn, `CCCCc1ncc(CO)n1Cc1ccc(-c2ccccc2C(=O)O)cc1` came in with an IC50 in data set [4] of 0.27 µM. Further, in data set [7], the outcome was inactive. The same compound yielded an Activity in data set [2] of 10 mg/kg.

In data set [2], `CCCCc1nc(Cl)c(C=O)n1Cc1ccc(-c2ccccc2C(=O)O)cc1` had an Activity of 10 mg/kg. This compound also had an ED30 in data set [3] of 1.7 mg/kg.

Regarding `CCCCc1nc(Cl)c(CO)n1Cc1ccc(-c2ccccc2C(=O)NOC)cc1`, the pKa in [1] was determined as 10.9. The compound also returned an Activity in data set [2] of 10 mg/kg. In data set [8], the result was inactive.

`CCCCc1nc(Cl)c(CO)n1Cc1ccc(-c2ccccc2C(=O)NOCc2ccccc2)cc1` showed an IC50 in [4] of 4.9 µM. In data set [1], this compound came in with a pKa of 10.8. The result in data set [7] was inactive. In data set [2], this compound showed an Activity of 10 mg/kg.

Regarding `CCCCc1nc(Cl)c(C=O)n1Cc1ccc(-c2ccc(-c3nn[nH]n3)cc2)cc1`, the IC50 in [4] was over 10 µM. Moreover, the Activity in data set [5] was over 30 mg/kg; in data set [9] it was over 3 mg/kg.

As to `CCCCc1nc(Cl)c(CNC(=O)Nc2cccc3ccccc23)n1Cc1ccc(-c2ccccc2C(=O)O)cc1`, the IC50 in data set [4] is 3 µM. In data set [7], the outcome was inactive. Moreover, the Activity in data set [2] came out at 10 mg/kg.

Compound `CCCCc1nc(Cl)c(C=O)n1Cc1ccc(-c2ccccc2-c2[nH]nnc2F)cc1` registered a half-inhibitory concentration (IC50) in data set [4] of 13 µM. In addition, the result in [7] was inactive. This compound showed an Activity in data set [2] of over 10 mg/kg.

Compound `CCCCc1nc(C(F)(F)F)c(CO)n1Cc1ccc(-c2ccccc2-c2nn[nH]n2)cc1` showed an Activity in [10] of over 3 mg/kg. The compound also returned an ED30 in data set [6] of 0.53 mg/kg.

For `CCCCc1nc(Cl)c(COC)n1Cc1ccc(-c2ccccc2C(=O)NNS(=O)(=O)C(F)(F)F)cc1`, in data set [4], the IC50 came out at 0.2 µM. The Activity is over 30 mg/kg in data set [5] and over 3 mg/kg in data set [9].

In [5], `CCCCc1nc(Cl)c(CO)n1Cc1ccc(-c2cc(OC)ccc2-c2nn[nH]n2)cc1` yielded an Activity of over 10 mg/kg. This compound showed an ED30 in data set [6] of 6.03 mg/kg.

`CCCCc1nc(Cl)c(CNC(=O)NC)n1Cc1ccc(-c2ccccc2C(=O)O)cc1` had an IC50 in data set [4] of 0.24 µM. For the same compound, the result in data set [7] was inactive. Also, the Activity in data set [2] is 10 mg/kg.

As to `CCCc1nc(C)c(CO)n1Cc1ccc(-c2ccccc2C(=O)O)cc1`, the IC50 in [4] was 1.8 µM. The same compound returned an Activity in [5] of over 30 mg/kg. Further, the ED30 in [6] was 1.3 mg/kg.

Compound `CCCCc1nc(Cl)c(C(=O)O)n1Cc1ccc(-c2ccccc2C(=O)O)cc1` yielded a half-inhibitory concentration (IC50) in [4] of 0.092 µM. The Activity in data set [5] is over 10 mg/kg. Besides, in data set [6], the ED30 was determined as 0.47 mg/kg.

For `CCCCc1nc(Cl)c(CNC(=O)NC(C)c2cccc3ccccc23)n1Cc1ccc(-c2ccccc2C(=O)O)cc1` (stereo unspecified), in [4], the half-inhibitory concentration (IC50) came out at 0.7 µM. Moreover, the outcome in [7] was inactive. Besides, in data set [2], the Activity was over 10 mg/kg.

Turning to `CCCCc1nc(Cl)c(CNC(=O)c2cc3c(OCC(O)CNC(C)C)cccc3[nH]2)n1Cc1ccc(-c2ccccc2C(=O)O)cc1` (stereo unspecified), the IC50 in data set [4] stood at 0.38 µM. This compound also returned an ED30 in data set [6] of 1 mg/kg.

The compound `CCCCc1nc(Cl)c(CO)n1Cc1ccc(-c2cc(C#N)ccc2-c2nn[nH]n2)cc1` gave an IC50 in [4] of 0.51 µM. Besides, the Activity was over 30 mg/kg in data set [5] and over 3 mg/kg in [9].

`CCCCc1nc(Cl)c(CO)n1Cc1ccc(-c2ccccc2C(=O)NS(=O)(=O)c2ccccc2)cc1`: the pKa in [1] is 8.44. The compound also displayed an Activity in data set [9] of over 3 mg/kg. Further, in data set [11], the outcome was inactive.

In [4], `CCCCc1nc(Cl)c(CO)n1Cc1ccc(-c2ccccc2C(=O)NO)cc1` came in with an IC50 of 4.1 µM. In addition, the pKa in data set [1] is 10.5. Further, the Activity in [5] is over 30 mg/kg; in data set [9], over 3 mg/kg.

The compound `CCCCc1nc(Cl)c(CO)n1Cc1ccc(-c2ccccc2-c2nnn[nH]2)cc1` [LOSARTAN] came in with a pKa in [1] of 6. For the same compound, the ED30 in data set [6] came out at 0.8 mg/kg; in [3] it was 0.59 mg/kg.

With `CCCCc1nc(Cl)c(CO)n1Cc1ccc(-c2ccccc2NC(=O)C(F)(F)F)cc1`, the pKa in data set [1] worked out at 9.5. Further, the result in data set [7] was inactive. Besides, in data set [2], the Activity came to 10 mg/kg.

Turning to `CC/C=C/c1nc(Cl)c(CO)n1Cc1ccc(-c2ccccc2C(=O)O)cc1`, the ED30 in [6] is 1 mg/kg; in data set [3] it was 3.6 mg/kg.

As to `CCCCc1ncc(CO)n1Cc1ccc(-c2ccccc2-c2nn[nH]n2)cc1`, the outcome in [12] and in data set [13] was inactive.

`CCCCc1nc([N+](=O)[O-])c(CO)n1Cc1ccc(-c2ccccc2C(=O)O)cc1`: the IC50 in [4] is 0.26 µM. The result in data set [7] was inactive. In addition, the Activity in data set [2] came to 10 mg/kg.

For the origin of these results see ChEMBL document CHEMBL1125185, “Nonpeptide angiotensin II receptor antagonists: the discovery of a series of N-(biphenylylmethyl)imidazoles as potent, orally active antihypertensives” (J Med Chem, 1991).
